According to ChEMBL document CHEMBL1153564 (Antimicrob Agents Chemother, 2008):
Values after ≈ are worked out from the molar mass of the structure shown. Starred links: 1 amine or outer side, 2 acyl side, 3 side chain; linkers in the order of their positions; H or OH if unused. Positions of bridges follow the written chain, without caps; N, C: chain ends. Non-standard residues stand in square brackets, D forms with d. Residues, ends and D or L forms follow the SMILES beside them. *: point of attachment. pTerphenylCO(4''-OnC5H11) = CCCCCOc1ccc(-c2ccc(-c3ccc(C(=O)*)cc3)cc2)cc1; Orn(4R-OH,5R-OH) = O=C([C@H](C[C@@H](O)[C@@H](O)N[*:3])N[*:1])[*:2]; hTyr(3S-OH,4S-OH) = N[C@H](C(=O)O)[C@H](O)[C@@H](O)c1ccc(O)cc1; Pro(3S-OH,4S-Me) = C[C@H]1CN[C@H](C(=O)O)[C@H]1O; Hyp = O=C(O)[C@@H]1C[C@@H](O)CN1

How the values were obtained:
Candida tropicalis = assay: Antifungal activity against Candida tropicalis 98-234 infected in neutropenic ICR/Swiss mouse candidiasis model assessed as dose required to maintain […] of 3.81 +/- 0.33 log10CFU per kidney administered intraperitoneally every 24 hrs up to 4 days measured per 24 hrs; assay type: functional
Serum = assay: Fraction unbound in Candida albicans K-1 infected neutropenic ICR/Swiss mouse serum at 20 mg/kg, ip administered 2 hrs postinfection as single dose measured after 12 hrs; assay type: ADME, organism-based; set-up: dose 20 mg/kg, route intraperitoneal; details: in vivo
Nakaseomyces glabratus [1] = assay: Antifungal activity against Candida glabrata 570 infected in neutropenic ICR/Swiss mouse candidiasis model assessed as dose required for 1-log10 reduction in […] per kidney administered intraperitoneally every 24 hrs up to 4 days measured per 24 hrs; assay type: functional
How it was run: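 Neutropenic mouse disseminated candidiasis, with i.p. therapy starting 2 h after i.v. infection. Five total doses of 0.078–20 mg/kg/24 h were given q24h for 4 days, three mice per dose. Kidney CFU were counted at the end and compared with untreated controls. The dose giving a 1 log10 CFU/kidney reduction was derived from the sigmoid Hill dose–effect model.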

Nakaseomyces glabratus [2] = assay: Antifungal activity against Candida glabrata 513 assessed as partial growth inhibition after 24 hrs by CLSI end point method; assay type: functional; details: Nakaseomyces glabratus, 513, 24 h
How it was run: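 Two end points were read against the drug-free control well: partial growth inhibition (the CLSI end point) and complete inhibition. Run in duplicate on four separate occasions; the value is the mean. Drug stock was made in DMSO and diluted in 0.9% NaCl.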

Nakaseomyces glabratus [3] = assay: Antifungal activity against Candida glabrata 5376 infected in neutropenic ICR/Swiss mouse candidiasis model assessed as dose required to maintain […] of 3.71 +/- 0.21 log10CFU per kidney administered intraperitoneally every 16 hrs up to 4 days measured per 96 hrs

CCCCCOc1ccc(-c2ccc(-c3ccc(C(=O)N[C@H]4C[C@@H](O)[C@@H](O)NC(=O)[C@@H]5[C@@H](O)[C@@H](C)CN5C(=O)[C@H]([C@@H](C)O)NC(=O)[C@H]([C@H](O)[C@@H](O)c5ccc(O)cc5)NC(=O)[C@@H]5C[C@@H](O)CN5C(=O)[C@H]([C@@H](C)O)NC4=O)cc3)cc2)cc1 [ANIDULAFUNGIN] ({pTerphenylCO(4''-OnC5H11)}-[Orn(4R-OH,5R-OH)]T[Hyp][hTyr(3S-OH,4S-OH)]T[Pro(3S-OH,4S-Me)]; lactam 1-C)
Activity (Candida tropicalis): 3.81 mg/kg | Fu (Serum): 1% | Activity (Nakaseomyces glabratus [1]): 3.72 mg/kg | MIC (Nakaseomyces glabratus [2]): 0.06 µg/mL (≈ 0.0526 µM) | Activity (Nakaseomyces glabratus [3]): 30 mg/kg
